Reference: ChEMBL document CHEMBL1122615, “Design and synthesis of naltrexone-derived affinity labels with nonequilibrium opioid agonist and antagonist activities. Evidence for the existence of different mu receptor subtypes in different tissues” (J Med Chem, 1984)
Several values for one entry are separate records, joined by “and”; a condition that tells them apart may be missing. Identical values can stand only once. Activity calls are given as the source filed them. No cut-off for these calls is given here.

How the values were obtained:
[1] = The relative rate (to beta FNA) in the reaction of Michael acceptors with cysteine at pH 7.4 at 25 degree Celsius in the presence of 13 fold excess cysteine was reported for half-life.; assay type: ADME
Procedure, shortened: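 Reaction with a 13-fold excess of cysteine at pH 7.4, 25 °C under rapid stirring; aliquots quenched by acidification to pH 1 at timed intervals. Remaining compound quantified by reversed-phase HPLC (UV 254 nm, internal standard), four intervals in duplicate. Half-life taken from the slope of log amount remaining vs time; rate expressed relative to β-FNA.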

Cavia porcellus [2] = species on record: Cavia porcellus; assay: The agonist potency in the guinea pig ileal longitudinal muscle preparation (GPI) was determined relative to morphine as control; assay type: functional, Muscle tissue
Mus musculus [3] = species on record: Mus musculus; assay: (§1) The agonist potency was assessed by measuring the inhibition of contraction at a single concentration (200 nM).; assay type: functional
Mus musculus [4] = species on record: Mus musculus; assay: Compound was tested for persistent effect, percent inhibition contraction that is not reversed significantly by >=20 washings following a 30 min incubation at 200 nM.; assay type: functional
[5] = biological target: Kappa-type opioid receptor (Homo sapiens) (UniProt P41145); assay: Compound was tested for irreversible antagonist activity at kappa receptor by determining by ileal response to ethylketazocine after 30 min incubation at 200 nM; assay type: functional
[6] = biological target: Mu-type opioid receptor (Mus musculus) (UniProt P42866); assay: Irreversible antagonist activity at mouse vas deferens mu receptor against DADLE after 30 min at 200 nM; assay type: functional, tissue-based
[7] = biological target: Mu-type opioid receptor (Homo sapiens) (UniProt P35372); assay: Compound was tested for irreversible antagonist activity at mu receptor by determining by ileal response to morphine after 30 min incubation at 200 nM; assay type: functional
[8] = biological target: Mu-type opioid receptor (Homo sapiens) (UniProt P35372); assay: Irreversible antagonist activity at mu receptor by determining by ileal response to morphine after 30 min incubation at 20 nM; assay type: functional
[9] = biological target: Mu-type opioid receptor (Homo sapiens) (UniProt P35372); assay: Compound was tested for irreversible antagonist activity at mu receptor by determining by MVD response to morphine after 30 min incubation at 200 nM; assay type: functional
[10] = biological target: Kappa-type opioid receptor (Homo sapiens) (UniProt P41145); assay: Irreversible antagonist activity at kappa receptor as ileal response to ethylketazocine after 30 min incubation at 20 nM; assay type: functional
Cavia porcellus [11] = species on record: Cavia porcellus; assay: Compound was tested for persistent effect, percent inhibition of twitch that is not reversed by >=20 washings following 30 -min incubation at 20 nM; assay type: functional
Mus musculus [12] = species on record: Mus musculus; assay: Compound was tested for persistent effect, percent inhibition contraction that is not reversed significantly by >=20 washings following a 30 min incubation at 20 nM.; assay type: functional
[13] = biological target: Mu-type opioid receptor (Homo sapiens) (UniProt P35372); assay: Compound was tested for irreversible antagonist activity at mu receptor by determining by MVD response to DADLE after 30 min incubation at 20 nM; assay type: functional
[14] = biological target: Mu-type opioid receptor (Homo sapiens) (UniProt P35372); assay: Compound was tested for irreversible antagonist activity at mu receptor by determining by MVD response to DADLE after 30 min incubation at […]; assay type: functional
[15] = biological target: Mu-type opioid receptor (Homo sapiens) (UniProt P35372); assay: Compound was tested for irreversible antagonist activity at mu receptor by determining by MVD response to morphine after 30 min incubation at 20 nM; assay type: functional
Cavia porcellus [16] = species on record: Cavia porcellus; assay: Compound was tested for persistent effect, percent inhibition of twitch that is not reversed by >=20 washings following 30 -min incubation at 200 nM; none; assay type: functional
[17] = biological target: Mu-type opioid receptor (Homo sapiens) (UniProt P35372); assay: Compound was tested for irreversible antagonist activity at mu receptor by determining by MVD response to DADLE after 30 min incubation at 100 nM; assay type: functional
[18] = biological target: Mu-type opioid receptor (Homo sapiens) (UniProt P35372); assay: Compound was tested for irreversible antagonist activity at mu receptor by determining by ileal response to morphine after 30 min incubation at 1000 nM; assay type: functional
[19] = biological target: Mu-type opioid receptor (Homo sapiens) (UniProt P35372); assay: Compound was tested for irreversible antagonist activity at mu receptor by determining by MVD response to morphine after 30 min incubation at 100 nM; assay type: functional
[20] = biological target: Kappa-type opioid receptor (Homo sapiens) (UniProt P41145); assay: (§2) Compound was tested for irreversible antagonist activity at kappa receptor by determining by ileal response to ethylketazocine after 30 min incubation at 1000 nM; assay type: functional
Cavia porcellus [21] = species on record: Cavia porcellus; assay: Compound was tested for persistent effect, percent inhibition of twitch that is not reversed by >=20 washings following 30 -min incubation at 20 nM; none; assay type: functional
Cavia porcellus [22] = species on record: Cavia porcellus; assay: Evaluated for the inhibition concentration in the guinea pig ileal longitudinal muscle preparation (GPI); assay type: functional, Muscle tissue
Cavia porcellus [23] = species on record: Cavia porcellus; assay: (§3) Compound was tested for persistent effect, percent inhibition of twitch that is not reversed by >=20 washings following 30 -min incubation at 200 nM; assay type: functional
Mus musculus [24] = species on record: Mus musculus; assay: as §1; assay type: functional; remark: listed apart in the source
Mus musculus [25] = species on record: Mus musculus; assay: Compound was tested for persistent effect, percent inhibition contraction that is not reversed significantly by >=20 washings following a 30 min incubation at 3 nM.; assay type: functional
[26] = biological target: Kappa-type opioid receptor (Homo sapiens) (UniProt P41145); assay: Compound was tested for irreversible antagonist activity at kappa receptor by determining by ileal response to ethylketazocine after 30 min incubation at 10 nM; assay type: functional
[27] = biological target: Mu-type opioid receptor (Homo sapiens) (UniProt P35372); assay: Compound was tested for irreversible antagonist activity at mu receptor by determining by ileal response to morphine after 30 min incubation at 10 nM; assay type: functional
[28] = biological target: Mu-type opioid receptor (Homo sapiens) (UniProt P35372); assay: Compound was tested for irreversible antagonist activity at mu receptor by determining by MVD response to DADLE after 30 min incubation at 3 nM; assay type: functional
[29] = biological target: Mu-type opioid receptor (Homo sapiens) (UniProt P35372); assay: Compound was tested for irreversible antagonist activity at mu receptor by determining by ileal response to morphine after 30 min incubation at 20 nM; assay type: functional
Cavia porcellus [30] = species on record: Cavia porcellus; assay: as §3; assay type: functional; remark: listed apart in the source
[31] = biological target: Kappa-type opioid receptor (Homo sapiens) (UniProt P41145); assay: Compound was tested for irreversible antagonist activity at kappa receptor by determining by ileal response to ethylketazocine after 30 min incubation at 20 nM; assay type: functional
Mus musculus [32] = species on record: Mus musculus; assay: The agonist potency was assessed by measuring the inhibition of contraction at a single concentration (200 nM); assay type: functional
[33] = biological target: Mu-type opioid receptor (Homo sapiens) (UniProt P35372); assay: Compound was tested for irreversible antagonist activity at mu receptor by determining by MVD response to Morphine after 30 min incubation at 200 nM; assay type: functional
[34] = biological target: Mu-type opioid receptor (Homo sapiens) (UniProt P35372); assay: Compound was tested for irreversible antagonist activity at mu receptor by determining by MVD response to ethylketazocine after 30 min incubation at 200 nM; assay type: functional
[35] = biological target: Mu-type opioid receptor (Homo sapiens) (UniProt P35372); assay: Compound was tested for irreversible antagonist activity at mu receptor by determining by MVD response to DADLE after 30 min incubation at 10 nM; assay type: functional
Mus musculus [36] = species on record: Mus musculus; assay: The agonist potency was assessed by measuring the inhibition of contraction at a single concentration (30 nM).; assay type: functional
[37] = biological target: Mu-type opioid receptor (Homo sapiens) (UniProt P35372); assay: Compound was tested for irreversible antagonist activity at mu receptor by determining by MVD response to DADLE after 30 min incubation at 30 nM; assay type: functional
[38] = as §2; assay type: functional

Kappa-type opioid receptor (Homo sapiens), sequence (P41145 whole entry): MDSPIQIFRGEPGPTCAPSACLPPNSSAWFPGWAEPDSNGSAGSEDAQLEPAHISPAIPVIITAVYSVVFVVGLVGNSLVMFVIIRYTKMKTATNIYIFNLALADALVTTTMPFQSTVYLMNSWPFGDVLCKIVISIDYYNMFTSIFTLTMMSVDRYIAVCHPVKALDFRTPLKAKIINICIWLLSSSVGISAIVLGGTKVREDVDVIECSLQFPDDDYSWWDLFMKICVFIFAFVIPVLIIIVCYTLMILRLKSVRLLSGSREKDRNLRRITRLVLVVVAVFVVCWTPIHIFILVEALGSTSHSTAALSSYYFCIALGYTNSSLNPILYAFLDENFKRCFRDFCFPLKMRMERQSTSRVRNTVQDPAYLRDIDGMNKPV
Mu-type opioid receptor (Homo sapiens), sequence (P35372 whole entry): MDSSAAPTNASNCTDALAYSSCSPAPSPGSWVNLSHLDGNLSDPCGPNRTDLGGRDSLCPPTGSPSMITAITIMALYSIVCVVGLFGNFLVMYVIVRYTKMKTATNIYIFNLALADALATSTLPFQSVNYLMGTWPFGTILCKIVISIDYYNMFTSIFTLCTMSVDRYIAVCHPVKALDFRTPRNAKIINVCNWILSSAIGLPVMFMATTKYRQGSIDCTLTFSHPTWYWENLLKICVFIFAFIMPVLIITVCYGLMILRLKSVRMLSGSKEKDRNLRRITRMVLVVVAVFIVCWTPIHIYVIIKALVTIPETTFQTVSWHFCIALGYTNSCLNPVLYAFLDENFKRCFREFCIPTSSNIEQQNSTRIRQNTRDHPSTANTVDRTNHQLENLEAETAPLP
Mu-type opioid receptor (Mus musculus), sequence (P42866 whole entry): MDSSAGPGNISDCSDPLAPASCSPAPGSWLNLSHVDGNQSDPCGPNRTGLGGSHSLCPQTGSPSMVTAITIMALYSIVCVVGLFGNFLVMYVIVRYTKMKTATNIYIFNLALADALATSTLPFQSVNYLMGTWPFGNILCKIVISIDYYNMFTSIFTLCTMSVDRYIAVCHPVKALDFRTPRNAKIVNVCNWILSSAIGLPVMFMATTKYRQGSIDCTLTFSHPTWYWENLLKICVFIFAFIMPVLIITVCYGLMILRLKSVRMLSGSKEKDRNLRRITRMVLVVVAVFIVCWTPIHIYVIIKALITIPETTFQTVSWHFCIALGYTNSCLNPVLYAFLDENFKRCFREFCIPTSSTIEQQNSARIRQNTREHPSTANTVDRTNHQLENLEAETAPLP

Row | Compound | Relative rate [1] | Potency (Cavia porcellus [2]) | Agonist potency (Mus musculus [3]) | Ratio [5] | Ratio [6] | Ratio [7] | Ratio [8] | Ratio [9] | Ratio [10] | further results
1 | O=C1C=CC(=O)N1[C@@H]1CCC2(O)C3Cc4ccc(O)c5c4C2(CCN3CC2CC2)C1O5 (stereo not given in full) | 450 | 2 | 52 | 1.4 | 0.81 | 1.3 | 1.3 | 1.1 | 0.94 | Inhibition (Mus musculus [4]): 35%
2 | C#CC(=O)N[C@@H]1CCC2(O)C3Cc4ccc(O)c5c4C2(CCN3CC2CC2)C1O5 (stereo not given in full) |  | 56 |  |  | 1.3 |  | 2.6 |  | 0.84 | Inhibition (Cavia porcellus [11]): 53%; Inhibition (Mus musculus [12]): 50%; Ratio [13]: 1.06; Ratio [14]: 1.5; Ratio [15]: 5
3 | O=C(CSSc1ccccc1[N+](=O)[O-])N[C@@H]1CCC2(O)C3Cc4ccc(O)c5c4C2(CCN3CC2CC2)C1O5 (stereo not given in full) |  | 1.1 | 70 | 1.3 | 0.98 | 2.5 | 1.3 | 1.8 | 0.5 | inhibition (Cavia porcellus [16]): inactive
4 | COC(=O)/C=C/C(=O)N[C@@H]1CC[C@@]2(O)[C@H]3Cc4ccc(O)c5c4[C@@]2(CCN3CC2CC2)[C@H]1O5 | 1 | 5 |  |  | 1.1 |  | 6 | 10.6 | 1 | Ratio [17]: 1.8; Ratio [18]: 18.8; Ratio [19]: 3.9; Ratio [20]: 1.3
5 | CC(=O)/C=C/C(=O)N[C@@H]1CCC2(O)C3Cc4ccc(O)c5c4C2(CCN3CC2CC2)C1O5 (stereo not given in full) | 225 | 4.5 | 31 |  | 5 |  | 12.5 | 30 | 0.9 | inhibition (Cavia porcellus [21]): inactive
6 | COC(=O)C=CC(=O)N[C@@H]1CCC2(O)C3Cc4ccc(O)c5c4C2(CCN3CC2CC2)C1O5 (stereo not given in full) | 0.5 |  |  |  |  |  |  |  |  | 
7 | O=C(CBr)N[C@@H]1CCC2(O)C3Cc4ccc(O)c5c4C2(CCN3CC2CC2)C1O5 (stereo not given in full) |  | 58 | 31 | 0.78 | 1.5 | 1.7 | 3.3 | 1.4 | 0.73 | Inhibition (Mus musculus [4]): 20%
8 | CCOc1ccc2c(c1)C1(C)CCN(CC3CC3)C(C2=O)C1C (stereo not given) [ETHYLKETAZOCINE] |  |  |  |  |  |  |  |  |  | IC50 (Cavia porcellus [22]; Cavia porcellus, Muscle tissue): 9.73 nM
9 | 6beta-[(Chloromercuri)acetamido]-17-(cyclopropyl-methyl)-4,5alpha-epoxy-3,14-duhydroxymorphinan Methanesulphonate [listing 1 of 2 here] |  |  |  | 1.3 | 2.6 and 0.9 | 4.2 |  | 0.57 | 1 | Potency (Cavia porcellus [2]; Muscle tissue): 50; inhibition (Cavia porcellus [23]): 26%; Potency (Mus musculus [24]): 54 nM; inhibition (Mus musculus [25]): 20%; Ratio [26]: 0.74; Ratio [27]: 0.75; Ratio [28]: 1.1; Ratio [29]: 1.2
10 | COC(=O)CCC(=O)N[C@@H]1CCC2(O)C3Cc4ccc(O)c5c4C2(CCN3CC2CC2)C1O5 (stereo not given in full) |  | 5.3 |  |  |  |  |  |  |  | Inhibition (Cavia porcellus [30]): 10%; Ratio [31]: 1; Ratio [29]: 0.92
11 | 6beta-[(Chloromercuri)acetamido]-17-(cyclopropyl-methyl)-4,5alpha-epoxy-3,14-duhydroxymorphinan Methanesulphonate [listing 2 of 2 here] |  |  |  |  |  |  |  |  |  | IC50 (Cavia porcellus [22]): 300 nM
12 | C=C(Cl)C(=O)N[C@@H]1CCC2(O)C3Cc4ccc(O)c5c4C2(CCN3CC2CC2)C1O5 (stereo not given in full) | 0.4 | 1.1 |  | 0.88 | 1.6 |  | 13.4 | 6 | 0.93 | inhibition (Cavia porcellus [16]): inactive; Agonist potency (Mus musculus [32]): 44
13 | O=C(CN1C(=O)C=CC1=O)N[C@@H]1CCC2(O)C3Cc4ccc(O)c5c4C2(CCN3CC2CC2)C1O5 (stereo not given in full) | 450 | 0.6 | 240 nM | 0.92 | 1.8 | 3.3 | 1.5 |  | 0.71 | Inhibition (Cavia porcellus [30]): 59%; Inhibition (Cavia porcellus [11]): 21%; Ratio [33]: 30; Ratio [34]: 0.71
14 | O=C(N[C@@H]1CCC2(O)C3Cc4ccc(O)c5c4C2(CCN3CC2CC2)C1O5)C(=O)c1ccccc1 (stereo not given in full) |  | 24 | 51 |  | 0.87 |  | 1.48 | 6.5 | 0.93 | Inhibition (Cavia porcellus [11]): 22%; Inhibition (Mus musculus [12]): 44%; Ratio [35]: 0.56; Ratio [13]: 0.51
15 | C=CCN1CCC23c4c5ccc(O)c4OC2[C@H](NC(=O)/C=C/C(=O)OC)CCC3(O)C1C5 (stereo not given in full) |  | 5.8 |  |  | 1.1 | 6.4 | 2.2 | 4 | 1 | Inhibition (Cavia porcellus [30]): 40%; Agonist potency (Mus musculus [36]): 34; Ratio [37]: 1.7; Ratio [38]: 1.9
16 | O=C(N[C@@H]1CC[C@@]2(O)[C@H]3Cc4ccc(O)c5c4[C@@]2(CCN3CC2CC2)[C@H]1O5)c1ccccc1 |  | 201 |  |  | 1 |  | 1.4 | 1.9 | 0.91 | Inhibition (Cavia porcellus [11]): 39%; Agonist potency (Mus musculus [32]): 29 nM; Inhibition (Mus musculus [4]): 50%; Ratio [13]: 2.3
